# Rows were chosen to be rich in hits. Some 1.6% of all compounds tested hit in one or more screens of this group.
# SUMO HTRF inh – SUMOylation inhibition. AID 2006. hit rate 0.36% among 290,000. inhibition, % at 35 µM. HTRF SUMOylation assay, SAE1/SAE2 + UBC9, in vitro. P63279; in the data active = inhibition above about 50%, passing the limit was not always enough; inconclusive = no clear call, values can overlap the other calls
# Target sequence (P63279 whole entry, looked up): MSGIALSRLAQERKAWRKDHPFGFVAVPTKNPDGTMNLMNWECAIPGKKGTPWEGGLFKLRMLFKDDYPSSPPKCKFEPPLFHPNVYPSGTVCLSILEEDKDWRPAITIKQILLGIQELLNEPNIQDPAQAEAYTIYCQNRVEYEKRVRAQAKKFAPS
# Apaf1 inhib – inhibitors of human Apaf-1 apoptosome; AID 489030; inhibition, % at 20 µM; reconstituted apoptosome caspase-3 activity, DEVD-Rh110 fluorescence; O14727; hit rate 0.71% among 330,000; active = inhibition of at least 40% at 20 µM;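 also: plate controls were DMSO wells for no effect and DEVD-CHO caspase inhibitor wells for full effect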
#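 Material: reconstituted apoptosome with Apaf-1, cytochrome c, caspase-9, procaspase-3, dATP / Buffer or medium: pH 7.5 Hepes buffer with CHAPS, BSA, DTT / Also added: cytochrome c with DEVD-Rh110 / Schedule: compound with Apaf-1, dATP, procaspase-3 30 min, then 50 min reaction, room temperature / Technique: rhodamine 110 fluorescence at Ex 480/Em 540 nm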
# TDP2 absorb – blocks human TDP2 phosphodiesterase activity. O95551. recombinant TDP2, T5PNP hydrolysis, p-nitrophenol absorbance 415 nm. inhibition, % at 12.8 µM. hit rate 0.34% among 370,000;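 active = inhibition above the mean of all tested compounds plus 3 SD, set per campaign, cut at about 25% in these data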;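 also: 0% = DMSO with enzyme and 100% = buffer with substrate but no TDP2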
#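 System – recombinant human TDP2 · Quantity – TDP2 enzyme at 120 nM final · Doses – single concentration, 12.8 µM nominal, with 1% DMSO · Incubation – 2 h at 37 °C · Measured by – epi absorbance of p-nitrophenol freed from T5PNP by hydrolysis · Read-out – % inhibition relative to enzyme-containing and enzyme-free wells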
# GSTO1 counter – GSTO1 inhibition, counter-screen for RBBP9 inhibitors; AID 1974; recombinant GSTO1, activity-based probe fluorescence polarization; inhibition, % at 5.96 µM; P78417; hit rate 1.1% among 300,000;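 active = inhibition above the campaign mean inhibition plus 3 SD, cut at about 35% in these data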;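 also: 0% = GSTO1-1 with DMSO and 100% = wells lacking GSTO1-1 enzyme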
# Target sequence (P78417 whole entry, looked up): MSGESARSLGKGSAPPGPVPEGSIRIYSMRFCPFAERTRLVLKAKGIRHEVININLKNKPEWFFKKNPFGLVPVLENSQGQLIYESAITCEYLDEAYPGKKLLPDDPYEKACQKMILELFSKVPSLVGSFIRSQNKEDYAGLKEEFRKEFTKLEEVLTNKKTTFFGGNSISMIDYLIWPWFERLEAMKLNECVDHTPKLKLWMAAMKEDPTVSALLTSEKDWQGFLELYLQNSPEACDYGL
# PAD4 FP inh – PAD4 (human) enzyme inhibition; Q9UM07; recombinant PAD4, RCA probe fluorescence polarization; inhibition, % at 6.36 µM; hit rate 0.41% among 330,000;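 active = percent inhibition above a cutoff equal to the mean of all tested compounds plus 3 SD, cut at about 15% in these data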;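 also: 0% = PAD4 with RCA probe and DMSO and 100% = probe without PAD4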
# JMJD2C inh – inhibitors of human GASC-1 (JMJD2C) demethylase; GST-JMJD2C(1-420) H3K9me3 demethylation, DELFIA europium; inhibition, % at 2.35 µM; hit rate 0.069% among 330,000;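 active = more than half of a compound's replicate wells show inhibition beyond 50%, single wells judged on their own value; inconclusive = some, but no more than half, of replicates pass 50% inhibition; inactive = no replicate passes 50% inhibition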;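 also: signal counts dimethyl H3K9 product captured on neutravidin plate; 0% = median of DMSO wells and 100% = 0.3 times that DMSO median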
# Numbers without * were called inactive; i = inactive; ? = inconclusive; . = no result shown.
SMILES,SUMO HTRF inh,Apaf1 inhib,TDP2 absorb,GSTO1 counter,PAD4 FP inh,JMJD2C inh
COC(=O)[C@H](CC1(c2cn(S(=O)(=O)CC[Si](C)(C)C)c3ccccc23)C(=O)Nc2ccccc21)NC(=O)OC(C)(C)C (stereo partly drawn),.,.,1,.,.,.
Cc1nn(CC(=O)N/N=C/c2ccc3c(c2)OCO3)c(C)c1Br,50*,-9,0,-1,3,14
CC(C)CNC(=O)OCc1cn(Cc2ccccc2Cl)nn1,.,.,-8,.,.,.
Cc1cccc(CNc2ncnc3ccc(-c4ccc5c(c4)OCCO5)cc23)c1,.,42*,0,.,1,-7
Cc1ccc(S(=O)(=O)/N=C2/NC(=O)/C(=C\c3ccccc3)S2)cc1,.,11,9,.,-7,16
COc1ccc(OC)c(N2C(=O)[C@@H]3C(c4ccccc4Cl)=NO[C@@H]3C2=O)c1,17,-12,-5,37*,-10,7
COc1ccc(S[C@]2(C(=O)N3CCCC3)CC(=O)N(C(=O)/C=C/c3ccccc3)[C@@H]2c2ccc(OC)cc2)cc1,.,.,7,.,.,.
COc1ccc(Br)cc1/C=c1\sc2nc(-c3ccco3)nn2c1=O,52*,26,14,-15,-18,2
CCN(C(=O)COC(=O)c1ccccc1Cc1ccccc1)C1CCS(=O)(=O)C1 (stereo not drawn),.,4,-3,-2,0,13
O=C(O)c1ccc(S(=O)(=O)Nc2ccc(O)c(Sc3nc4ccccc4s3)c2)cc1,16,2,-1,55*,3,57
CCCC(=O)N(Cc1cc(=O)[nH]c2ccccc12)c1ccc(OC)cc1,0,8,2,-5,11,5
C[C@H]1[C@H](NC(=O)c2ccc(Cl)c(Cl)c2)CC[C@@]23CCCN2C(=O)CCC[C@@H]13,.,.,5,.,.,.
CCOc1cc(NC(=S)NCCOC)c(OCC)cc1NC(=O)c1cccs1,10,14,2,3,2,69*
COc1ccc(C#CCN(C)/C(N)=N/C(=O)OCc2ccccc2)cc1,.,.,1,.,.,.
O=C1c2ccccc2-c2c1nc1c([n+]2[O-])CCCC1,-13,42*,14,15,-18,0
O=S(=O)(Nc1ccncc1)c1cc(Cl)ccc1Cl,-3,-1,1,-6,-1,-13
O=C(O)c1ccccc1/C=N/NC(=O)c1cc(-c2ccco2)nc2ccccc12,78*,14,9,30,-4,1
CCc1ccc2nc(N(CCCN(C)C)C(=O)c3ccc(S(=O)(=O)N(C)C4CCCCC4)cc3)sc2c1,17,54*,-9,26,-3,-8
CC1CCCC(NC(=O)CSC2CCCCC2)C1C (stereo not drawn),1,3,0,10,-1,2
COC(=O)C1C(O)C(C)C(O)C(C)(O)/C=C\C=C(/C)C(=O)Nc2c(C)c(OC(C)=O)c3c(c2O)C(=O)C(C)=C2OCOC(=C23)/C(C)=C/C(C)(O)C(O)C(C)C1O (stereo not drawn),27,35,15,59*,-2,-2
COc1ccc(CNCCNC(=O)c2cccs2)cc1OC,16,-3,6,3,1,-3
O=c1cc(-c2ccc(O)cc2)oc2c(-c3c(O)cc(O)c4c(=O)cc(-c5ccc(O)cc5)oc34)c(O)cc(O)c12,.,-12,-4,.,0,.
Oc1ccc(N=C/C=C/c2ccc(Br)cc2)cc1-c1nc2ccccc2s1,27,4,.,36*,-5,12
COc1ccc(NC(=O)c2ccc([N+](=O)[O-])s2)c([N+](=O)[O-])c1,4,-25,-4,55*,-1,-1
Cc1ccccc1C(OCC(O)CN1CCC(C(N)=O)CC1)c1ccccc1 (stereo not drawn),15,4,12,1,-1,i
SMILES,SUMO HTRF inh,Apaf1 inhib,TDP2 absorb,GSTO1 counter,PAD4 FP inh,JMJD2C inh
O=C(NNC(=O)C1CCN(S(=O)(=O)c2ccccc2)CC1)c1ccccc1O,11,-4,7,1,-4,94*
O=C(COc1cccnc1[N+](=O)[O-])Nc1c(Cl)cccc1Cl,.,6,3,.,-1,4
Cn1c(=N)n(CC(=O)c2ccc(Br)s2)c2ccccc21,10,3,12,-6,3,-4
Cc1ccc(CC(=S)N2CCOCC2)cc1,-11,-12,8,37*,-5,-32
Cc1cccc(C(=O)Nc2c(-c3ccc(C(F)(F)F)cc3)nc3ncccn23)c1,.,.,-5,.,.,.
C#CCNC(=O)C[C@H]1C[C@@]2(C(=O)OC)C(=C[C@H](COCc3ccccc3)O[C@@H]2C)N(CCCCCCCC)C1=O,.,.,-4,.,.,.
CN1CCN(CC(=O)n2c3c(c4ccccc42)CCCC3)CC1,-6,12,29*,21,-1,-3
Nc1ccc(O)c2ccccc12,.,68*,.,62*,10,-22
Cc1oc(-c2ccc(Cl)cc2)cc1-c1nn2c(-c3ccoc3C)nnc2s1,60*,35,18,-11,-15,-10
COc1ccc2ccccc2c1C=NNC(=O)c1cc(-c2ccc(C)cc2)n[nH]1,.,.,-15,.,.,.
COC(=O)C1CN(Cc2cn(Cc3ccccc3)nn2)CCS(=O)(=O)N1Cc1ccc(OC)cc1 (stereo not drawn),.,.,2,.,.,.
CCCCCCC(=O)Nc1ccc(C(=O)N/N=C/c2cccnc2)cc1,-24,9,3,-24,4,-9
CCOC(=O)c1cccc(NC(=O)CN(C)S(=O)(=O)c2ccc(Cl)s2)c1,.,.,-4,.,.,.
Nc1ccc(S(=O)(=O)c2cc(O)c3ccccc3c2O)cc1,.,.,28*,.,.,.
O=C1/C(=C/c2ccncc2)SC(=S)N1Nc1ccccc1,-11,4,1,36*,-7,2
O=c1oc2ccccc2cc1-c1nc2ccccc2o1,?,-3,9,9,1,5
COc1ccc(-c2noc(CNS(=O)(=O)c3ccc(NC(C)=O)cc3)n2)cc1,-6,8,6,37*,0,-22
O=C(NCc1ccccn1)c1cn(Cc2ccccc2)nn1,7,-1,-6,-3,2,64*
O=C(c1cc(C2CC2)on1)N(C1CCCCC1)C1CCOCC1,.,.,7,.,.,.
Cc1ccc(NC(=O)CSc2nnc(CN3CCOCC3)n2C)cc1C,-6,-7,-7,4,-4,-7
CC(=O)CC[C@H]1CC[C@]2(CCCN(S(=O)(=O)c3ccccc3)C2)O1,.,.,7,.,.,.
O=C(O)c1cc(-c2ccc(/C=c3\sc4nc5ccc(Br)cc5n4c3=O)o2)ccc1Cl,24,.,.,41*,-3,33
NC(=O)C1CCN(c2ccnc(Cl)n2)CC1,.,.,-3,.,.,.
CC(C)OC(=O)C(C(=O)C(F)(F)F)c1cc(NS(=O)(=O)c2ccc3ccccc3c2)c2ccccc2c1O (stereo not drawn),71*,8,.,16,-19,-6
